Test results as given in ChEMBL document CHEMBL4000150, “Synthesis and antitumor activity evaluation of PI3K inhibitors containing 3-substituted quinazolin-4(3H)-one moiety” (Bioorg Med Chem, 2015).
pIC50: −log10 of the molar value.

Experiments:
HCT-116 = experiment: Antiproliferative activity against human HCT116 cells harboring PI3CA H1047R mutant after 72 hrs by MTT assay; assay type: functional, cell-based; conditions: HCT-116, 72 h
Summary of the method: (§1)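 Cells were grown as monolayers in DMEM + 10% FBS at 37 °C, 5% CO2, and seeded at 3000-5000/well, 24 h before dosing. They were exposed 72 h to final 10.0, 5.0, 1.0 and 0.5 μM. MTT (5 mg/mL in PBS) was then added for 4 h at 37 °C, formazan dissolved in DMSO and read at 570 nm. Three experiments in triplicate; IC50 derived from inhibition ratios.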

MCF7 = experiment: Antiproliferative activity against human MCF7 cells harboring PI3CA E545K mutant after 72 hrs by MTT assay; assay type: functional, cell-based; conditions: MCF7, 72 h; summary of the method: as §1
[1] = molecular target: PI3-kinase p110-alpha/p85-alpha (Homo sapiens) (UniProt P27986+P42336); experiment: Ratio of BEZ235 IC50 to compound IC50 for P110alpha/p85alpha (unknown origin) using L-alpha-phosphatidylinositol as substrate after 40 mins by ATP depletion assay; assay type: protein-complex assay
[2] = molecular target: PI3-kinase subunit gamma/Phosphoinositide 3-kinase regulatory subunit 5 (Homo sapiens, UniProt P48736); experiment: Inhibition of P110gamma/PIK3R5 (unknown origin) using L-alpha-phosphatidylinositol as substrate after 40 mins by ATP depletion assay; assay type: protein-complex assay
PI3K p110 beta/p85 alpha = PI3K p110 beta/p85 alpha (Homo sapiens, UniProt P42338); experiment: Inhibition of P110beta/p85alpha (unknown origin) using L-alpha-phosphatidylinositol as substrate after 40 mins by ATP depletion assay; assay type: protein-complex assay
[3] = molecular target: PI3-kinase p110-delta/p85-alpha (Homo sapiens, UniProt O00329); experiment: Inhibition of P110delta/p85alpha (unknown origin) using L-alpha-phosphatidylinositol as substrate after 40 mins by ATP depletion assay; assay type: protein-complex assay
[4] = molecular target: PI3-kinase p110-alpha/p85-alpha (Homo sapiens, UniProt P42336); experiment: Inhibition of P110alpha/p85alpha (unknown origin) using L-alpha-phosphatidylinositol as substrate after 40 mins by ATP depletion assay; assay type: protein-complex assay
[5] = molecular target: Serine/threonine-protein kinase mTOR (Homo sapiens, UniProt P42345); experiment: Inhibition of mTOR (unknown origin) using L-alpha-phosphatidylinositol as substrate after 40 mins by ATP depletion assay
CCRF S-180 [6] = experiment: Anticancer activity against mouse S180 cells homografted in mouse assessed as tumor growth inhibition at 40 mg/kg, po qd for 8 days measured on day 9 post dose relative to vehicle-treated control; assay type: functional; conditions: CCRF S-180, po, read-out: TGI
Summary of the method: (§2)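 3×10^6 S-180 cells injected s.c. into mouse flank (mice 19.5 ± 1.8 g); randomized, 8 per group. Dosing began next day, oral once daily for 8 days in DMSO:PEG400:5% glucose injection (1:7:2, v/v/v); vehicle group got equal solvent volume. Mice sacrificed Day 9, tumors weighed, and tumor-weight inhibitory ratio calculated versus solvent group.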

CCRF S-180 [7] = experiment: Anticancer activity against mouse S180 cells homografted in mouse assessed as tumor growth inhibition at 20 mg/kg, po qd for 8 days measured on day 9 post dose relative to vehicle-treated control; assay type: functional; conditions: CCRF S-180, po, read-out: TGI; summary of the method: as §2
Mus musculus = experiment: Toxicity in mouse S180 cells homografted mouse assessed as reduction of body weight at 20 to 40 mg/kg, po qd for 8 days; assay type: organism-based; conditions: in vivo, 192 h
Summary of the method: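 S-180 sarcoma-bearing mice (3×10^6 cells s.c., flank; 8 per group) given oral doses once daily for 8 days in DMSO:PEG400:5% glucose injection (1:7:2, v/v/v), starting the day after implantation; solvent-only group as control. Body weight recorded daily through sacrifice on Day 9.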

PI3-kinase subunit gamma/Phosphoinositide 3-kinase regulatory subunit 5, sequence (P48736 whole entry): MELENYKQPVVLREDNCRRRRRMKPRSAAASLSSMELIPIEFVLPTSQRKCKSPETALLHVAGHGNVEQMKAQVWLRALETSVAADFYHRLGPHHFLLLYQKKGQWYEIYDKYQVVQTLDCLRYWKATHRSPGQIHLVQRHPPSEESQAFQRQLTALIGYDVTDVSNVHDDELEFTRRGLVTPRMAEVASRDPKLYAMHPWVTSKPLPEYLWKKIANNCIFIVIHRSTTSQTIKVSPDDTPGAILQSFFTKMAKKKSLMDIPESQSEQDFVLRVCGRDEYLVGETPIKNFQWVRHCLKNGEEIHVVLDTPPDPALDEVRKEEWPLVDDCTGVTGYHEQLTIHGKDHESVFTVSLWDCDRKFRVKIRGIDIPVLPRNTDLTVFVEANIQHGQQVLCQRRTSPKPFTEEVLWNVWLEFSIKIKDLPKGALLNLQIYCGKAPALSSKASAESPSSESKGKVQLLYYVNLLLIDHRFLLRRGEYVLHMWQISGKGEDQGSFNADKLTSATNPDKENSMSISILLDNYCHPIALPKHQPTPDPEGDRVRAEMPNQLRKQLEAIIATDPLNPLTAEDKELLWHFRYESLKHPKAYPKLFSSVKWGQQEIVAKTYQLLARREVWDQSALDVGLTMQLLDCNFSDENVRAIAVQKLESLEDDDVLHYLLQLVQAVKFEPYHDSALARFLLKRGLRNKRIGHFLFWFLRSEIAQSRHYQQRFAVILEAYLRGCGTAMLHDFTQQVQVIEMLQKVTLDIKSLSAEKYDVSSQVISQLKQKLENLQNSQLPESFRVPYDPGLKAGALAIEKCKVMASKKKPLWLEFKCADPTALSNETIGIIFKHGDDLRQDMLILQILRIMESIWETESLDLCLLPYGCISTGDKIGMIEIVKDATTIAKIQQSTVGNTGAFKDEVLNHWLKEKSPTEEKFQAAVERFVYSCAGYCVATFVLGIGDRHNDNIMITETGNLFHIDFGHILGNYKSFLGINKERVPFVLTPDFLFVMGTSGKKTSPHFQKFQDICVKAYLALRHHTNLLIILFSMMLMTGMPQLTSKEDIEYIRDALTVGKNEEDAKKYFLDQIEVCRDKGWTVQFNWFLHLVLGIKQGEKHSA
PI3-kinase subunit gamma/Phosphoinositide 3-kinase regulatory subunit 5, sequence (Q8WYR1 whole entry, further chain): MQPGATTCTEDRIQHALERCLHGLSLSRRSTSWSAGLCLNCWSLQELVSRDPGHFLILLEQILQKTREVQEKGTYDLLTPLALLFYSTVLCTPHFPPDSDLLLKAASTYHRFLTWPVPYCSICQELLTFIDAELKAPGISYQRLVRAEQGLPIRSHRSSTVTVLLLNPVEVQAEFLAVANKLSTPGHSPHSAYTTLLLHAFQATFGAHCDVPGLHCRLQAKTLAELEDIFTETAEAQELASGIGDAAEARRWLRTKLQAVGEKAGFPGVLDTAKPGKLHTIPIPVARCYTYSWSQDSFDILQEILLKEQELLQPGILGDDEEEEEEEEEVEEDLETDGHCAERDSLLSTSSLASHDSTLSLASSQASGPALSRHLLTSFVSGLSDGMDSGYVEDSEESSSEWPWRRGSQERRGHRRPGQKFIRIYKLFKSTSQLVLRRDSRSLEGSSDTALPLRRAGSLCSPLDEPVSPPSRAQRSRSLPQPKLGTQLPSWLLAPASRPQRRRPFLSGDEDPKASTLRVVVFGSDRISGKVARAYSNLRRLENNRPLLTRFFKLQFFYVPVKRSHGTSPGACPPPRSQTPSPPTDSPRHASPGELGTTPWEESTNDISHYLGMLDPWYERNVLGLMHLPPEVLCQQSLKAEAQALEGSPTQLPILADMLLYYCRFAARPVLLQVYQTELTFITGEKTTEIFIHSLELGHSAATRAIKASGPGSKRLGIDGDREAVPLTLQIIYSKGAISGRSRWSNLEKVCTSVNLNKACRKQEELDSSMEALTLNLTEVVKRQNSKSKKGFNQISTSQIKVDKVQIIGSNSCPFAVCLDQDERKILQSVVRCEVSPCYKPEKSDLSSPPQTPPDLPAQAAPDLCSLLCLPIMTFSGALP
PI3K p110 beta/p85 alpha, sequence (P27986 whole entry): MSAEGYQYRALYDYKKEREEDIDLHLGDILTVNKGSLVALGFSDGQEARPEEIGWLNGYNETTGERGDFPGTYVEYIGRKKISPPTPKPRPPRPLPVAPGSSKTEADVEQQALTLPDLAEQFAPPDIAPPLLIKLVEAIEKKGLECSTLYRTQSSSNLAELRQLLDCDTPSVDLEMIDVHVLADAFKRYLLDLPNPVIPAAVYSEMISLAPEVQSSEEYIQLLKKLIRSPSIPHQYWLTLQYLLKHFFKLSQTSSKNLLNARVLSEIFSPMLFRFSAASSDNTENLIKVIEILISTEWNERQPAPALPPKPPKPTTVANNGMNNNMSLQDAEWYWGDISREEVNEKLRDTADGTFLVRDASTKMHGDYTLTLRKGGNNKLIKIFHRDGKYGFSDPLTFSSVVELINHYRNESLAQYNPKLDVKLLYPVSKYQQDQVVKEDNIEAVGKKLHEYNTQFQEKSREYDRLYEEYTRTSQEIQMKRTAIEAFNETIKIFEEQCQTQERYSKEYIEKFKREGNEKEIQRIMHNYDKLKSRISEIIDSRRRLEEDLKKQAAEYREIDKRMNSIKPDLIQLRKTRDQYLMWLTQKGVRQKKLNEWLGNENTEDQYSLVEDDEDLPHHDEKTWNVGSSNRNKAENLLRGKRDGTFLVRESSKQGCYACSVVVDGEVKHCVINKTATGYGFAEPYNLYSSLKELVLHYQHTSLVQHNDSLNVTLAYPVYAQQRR
PI3K p110 beta/p85 alpha, sequence (P42338 whole entry): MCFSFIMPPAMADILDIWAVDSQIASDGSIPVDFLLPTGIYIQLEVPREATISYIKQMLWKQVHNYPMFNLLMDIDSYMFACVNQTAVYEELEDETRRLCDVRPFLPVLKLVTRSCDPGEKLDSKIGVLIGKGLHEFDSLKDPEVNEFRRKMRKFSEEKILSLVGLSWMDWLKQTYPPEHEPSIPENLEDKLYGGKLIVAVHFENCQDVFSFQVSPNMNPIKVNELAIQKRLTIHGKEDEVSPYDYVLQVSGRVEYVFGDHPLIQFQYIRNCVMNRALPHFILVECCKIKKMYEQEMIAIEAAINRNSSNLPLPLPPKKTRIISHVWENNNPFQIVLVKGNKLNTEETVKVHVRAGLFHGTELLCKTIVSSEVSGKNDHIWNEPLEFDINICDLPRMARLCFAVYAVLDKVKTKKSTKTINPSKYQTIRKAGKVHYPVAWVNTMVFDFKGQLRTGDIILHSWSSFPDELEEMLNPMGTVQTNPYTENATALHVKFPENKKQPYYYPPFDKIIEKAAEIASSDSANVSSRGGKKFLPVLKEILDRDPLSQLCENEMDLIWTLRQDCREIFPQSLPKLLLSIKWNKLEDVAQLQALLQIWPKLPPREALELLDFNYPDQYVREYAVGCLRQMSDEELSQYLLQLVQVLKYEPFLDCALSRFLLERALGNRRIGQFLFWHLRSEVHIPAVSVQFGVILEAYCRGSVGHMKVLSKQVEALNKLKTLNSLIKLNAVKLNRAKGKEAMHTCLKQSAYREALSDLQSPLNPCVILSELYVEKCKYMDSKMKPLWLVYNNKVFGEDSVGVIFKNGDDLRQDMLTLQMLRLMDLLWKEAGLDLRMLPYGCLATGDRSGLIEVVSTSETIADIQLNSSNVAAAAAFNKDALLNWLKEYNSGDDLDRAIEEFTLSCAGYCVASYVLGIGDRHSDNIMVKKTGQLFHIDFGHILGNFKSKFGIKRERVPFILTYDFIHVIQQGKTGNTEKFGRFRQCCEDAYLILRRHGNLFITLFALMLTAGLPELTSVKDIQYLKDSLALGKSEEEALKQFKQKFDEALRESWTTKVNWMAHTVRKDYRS
PI3-kinase p110-delta/p85-alpha, sequence (P27986 whole entry): as the sequence (P27986 whole entry) above
PI3-kinase p110-delta/p85-alpha, sequence (O00329 whole entry): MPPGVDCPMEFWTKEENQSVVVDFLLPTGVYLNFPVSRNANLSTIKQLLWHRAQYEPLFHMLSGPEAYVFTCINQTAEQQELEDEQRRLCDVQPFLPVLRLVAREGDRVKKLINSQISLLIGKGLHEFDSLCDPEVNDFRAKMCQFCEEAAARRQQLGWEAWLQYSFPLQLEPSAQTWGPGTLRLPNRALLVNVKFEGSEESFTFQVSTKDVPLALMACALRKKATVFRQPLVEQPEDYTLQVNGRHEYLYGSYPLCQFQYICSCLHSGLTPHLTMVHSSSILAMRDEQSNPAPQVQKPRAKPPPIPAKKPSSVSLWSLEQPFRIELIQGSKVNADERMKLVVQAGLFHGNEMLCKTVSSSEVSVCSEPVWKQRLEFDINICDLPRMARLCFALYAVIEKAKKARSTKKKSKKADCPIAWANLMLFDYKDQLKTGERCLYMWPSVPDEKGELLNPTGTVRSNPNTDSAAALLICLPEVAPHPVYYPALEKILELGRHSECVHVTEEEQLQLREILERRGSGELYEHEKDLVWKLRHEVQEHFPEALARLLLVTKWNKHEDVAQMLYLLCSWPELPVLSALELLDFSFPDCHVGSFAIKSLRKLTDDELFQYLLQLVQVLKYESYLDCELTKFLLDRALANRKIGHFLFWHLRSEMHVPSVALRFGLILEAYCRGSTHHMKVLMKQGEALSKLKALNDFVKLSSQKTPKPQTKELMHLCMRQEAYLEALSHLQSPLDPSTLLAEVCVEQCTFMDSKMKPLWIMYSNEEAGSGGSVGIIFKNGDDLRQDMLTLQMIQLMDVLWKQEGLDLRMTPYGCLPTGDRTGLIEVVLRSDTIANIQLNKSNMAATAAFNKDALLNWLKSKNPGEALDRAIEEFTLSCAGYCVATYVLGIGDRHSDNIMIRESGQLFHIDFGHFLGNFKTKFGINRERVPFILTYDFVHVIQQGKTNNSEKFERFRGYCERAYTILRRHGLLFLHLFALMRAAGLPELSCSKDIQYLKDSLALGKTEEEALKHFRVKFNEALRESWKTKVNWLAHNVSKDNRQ

Row | SMILES | pIC50 (HCT-116) | pIC50 (MCF7) | also measured
1 | COc1ncc(-c2ccc3ncn(C4CCN(CC5CC5)CC4)c(=O)c3c2)cc1NS(=O)(=O)c1ccc(F)cc1 | 5.91 | 5.65 | –
2 | COc1ncc(-c2ccc3ncn(CCN4CCOCC4)c(=O)c3c2)cc1NS(=O)(=O)c1ccc(F)cc1 | 5.74 | 5.49 | –
3 | COc1ncc(-c2ccc3ncn(CCN(C)C)c(=O)c3c2)cc1NS(=O)(=O)c1ccc(F)cc1 | 5.57 | 5.43 | –
4 | CCN(CC)CCn1cnc2ccc(-c3cnc(OC)c(NS(=O)(=O)c4ccc(F)cc4F)c3)cc2c1=O | 5.99 | 5.59 | –
5 | COc1ncc(-c2ccc3ncn([C@H]4CCNC4)c(=O)c3c2)cc1NS(=O)(=O)c1ccc(F)cc1 | 5.84 | 5.56 | –
6 | COc1ncc(-c2ccc3ncn(C4CCNCC4)c(=O)c3c2)cc1NS(=O)(=O)c1ccc(F)cc1 | 5.94 | 5.78 | –
7 | COc1ncc(-c2ccc3ncn([C@@H]4CCN(CC5CC5)C4)c(=O)c3c2)cc1NS(=O)(=O)c1ccc(F)cc1 | 5.31 | 5.69 | –
8 | COc1ncc(-c2ccc3ncn(-c4ccc(CN5CCOCC5)cc4)c(=O)c3c2)cc1NS(=O)(=O)c1ccc(F)cc1 | 5.85 | 5.46 | –
9 | COc1ncc(-c2ccc3ncn(Cc4ccncc4)c(=O)c3c2)cc1NS(=O)(=O)c1ccc(F)cc1 | 5.53 | 5.74 | –
10 | COc1ncc(-c2ccc3ncn([C@@H]4CCN(C(C)=O)C4)c(=O)c3c2)cc1NS(=O)(=O)c1ccc(F)cc1 | 5.33 | 5.61 | –
11 | COc1ncc(-c2ccc3ncn(Cc4ccccc4)c(=O)c3c2)cc1NS(=O)(=O)c1ccc(F)cc1 | 5.32 | 5.23 | –
12 | COc1ncc(-c2ccc3ncn(C4CCN(C(=O)C5CCOCC5)CC4)c(=O)c3c2)cc1NS(=O)(=O)c1ccc(F)cc1 | 6.02 | 5.54 | –
13 | COc1ncc(-c2ccc3ncn(CCN4CCOCC4)c(=O)c3c2)cc1NS(=O)(=O)c1ccc(Cl)cc1 | 5.69 | 5.38 | –
14 | Cn1c(=O)n(-c2ccc(C(C)(C)C#N)cc2)c2c3cc(-c4cnc5ccccc5c4)ccc3ncc21 [DACTOLISIB] | 6.25 | 5.96 | –

Further molecules by rising pIC50 (HCT-116), results first:

Row | pIC50 (HCT-116) | pIC50 (MCF7) | SMILES | also measured
15 | 5.22 | 5.65 | COc1ncc(-c2ccc3ncn([C@@H]4CCN(C(=O)C5CC5)C4)c(=O)c3c2)cc1NS(=O)(=O)c1ccc(F)cc1 | –
16 | 5.39 | 5.41 | CCCCn1cnc2ccc(-c3cnc(OC)c(NS(=O)(=O)c4ccc(F)cc4)c3)cc2c1=O | –
17 | 5.55 | 5.48 | COc1ccc(Cn2cnc3ccc(-c4cnc(OC)c(NS(=O)(=O)c5ccc(F)cc5)c4)cc3c2=O)cc1 | –
18 | 5.56 | 5.53 | COc1ncc(-c2ccc3ncn(CCN4CCCCC4)c(=O)c3c2)cc1NS(=O)(=O)c1ccc(F)cc1 | –
19 | 5.58 | 5.42 | COc1ncc(-c2ccc3ncn(CCN4CCCC4)c(=O)c3c2)cc1NS(=O)(=O)c1ccc(F)cc1 | –
20 | 5.82 | 5.36 | COc1ncc(-c2ccc3ncn(C4CCN(C(=O)OC(C)(C)C)CC4)c(=O)c3c2)cc1NS(=O)(=O)c1ccc(F)cc1 | –
21 | 5.84 | 5.52 | COc1ncc(-c2ccc3ncn(CCN4CCN(C)CC4)c(=O)c3c2)cc1NS(=O)(=O)c1ccc(F)cc1 | –
22 | 5.87 | 5.56 | COc1ncc(-c2ccc3ncn(C4CCN(C(=O)C5CC5)CC4)c(=O)c3c2)cc1NS(=O)(=O)c1ccc(F)cc1 | –
23 | 5.87 | 5.46 | COc1ncc(-c2ccc3ncn(CCN4CCOCC4)c(=O)c3c2)cc1NS(=O)(=O)c1ccc(C)cc1 | –
24 | 5.89 | 5.58 | COc1ncc(-c2ccc3ncn(C4CCN(C(C)=O)CC4)c(=O)c3c2)cc1NS(=O)(=O)c1ccc(F)cc1 | –
25 | 5.89 | 5.75 | COc1ncc(-c2ccc3ncn(Cc4cccnc4)c(=O)c3c2)cc1NS(=O)(=O)c1ccc(F)cc1 | –
26 | 5.90 | 5.60 | COc1ncc(-c2ccc3ncn([C@H]4CCN(C(C)=O)C4)c(=O)c3c2)cc1NS(=O)(=O)c1ccc(F)cc1 | –
27 | 5.90 | 5.34 | COc1ncc(-c2ccc3ncn(-c4ccc(CN5CCN(C)CC5)cc4)c(=O)c3c2)cc1NS(=O)(=O)c1ccc(F)cc1 | –
28 | 5.92 | 5.63 | CCN(CC)CCn1cnc2ccc(-c3cnc(OC)c(NS(=O)(=O)c4ccc(F)cc4)c3)cc2c1=O | –
29 | 6.15 | 5.63 | COc1ncc(-c2ccc3ncn([C@H]4CCN(C(=O)C5CC5)C4)c(=O)c3c2)cc1NS(=O)(=O)c1ccc(F)cc1 | Ratio IC50 [1]: 10; pIC50 [2]: 6.94; pIC50 (PI3K p110 beta/p85 alpha): 6.68; inhibition in vivo at 40 mg/kg (CCRF S-180 [6]): 58%; pIC50 [3]: 6.97; pIC50 [4]: 8.14; pIC50 [5]: 6.68; inhibition in vivo at 20 mg/kg (CCRF S-180 [7]): 34.5%; Activity (Mus musculus): Toxic
30 | 6.17 | 5.99 | COc1ncc(-c2ccc3ncn([C@H]4CCN(CC5CC5)C4)c(=O)c3c2)cc1NS(=O)(=O)c1ccc(F)cc1 | Ratio IC50 [1]: 10; pIC50 [2]: 6.74; pIC50 (PI3K p110 beta/p85 alpha): 7.62; pIC50 [3]: 7.68; pIC50 [4]: 8.17; pIC50 [5]: 6.94
31 | 6.18 | 5.56 | COc1ncc(-c2ccc3ncn([C@H]4CCN(C(=O)OC(C)(C)C)C4)c(=O)c3c2)cc1NS(=O)(=O)c1ccc(F)cc1 | –
32 | 6.22 | 5.79 | COc1ncc(-c2ccc3ncn([C@H]4CCN(C(=O)C5CCOCC5)C4)c(=O)c3c2)cc1NS(=O)(=O)c1ccc(F)cc1 | –
